ChEMBL document CHEMBL4513216, “Probing the Open Global Health Chemical Diversity Library for Multistage-Active Starting Points for Next-Generation Antimalarials” (ACS Infect Dis, 2020)

Test: Toxicity liver stage against HepG2, at 10uM
Format: cell-based
Parameters: test concentration 10 uM, cell line HepG2-A16-CD81EGFP
Conditions: human, HepG2-A16-CD81EGFP cells; read-out: INHIBITION
In short: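 Uninfected HepG2-A16-CD81EGFP cells, 3 × 10^3 per well, 1536-well, plated on prespotted compound at 10 μM final, parasite-free screening media added to match infected plates; puromycin 10 μM positive, DMSO 0.5% negative; run in parallel with 48 h PbLuc assay at 37 °C, 5% CO2; viability by CellTiter-Glo luminescence, normalized to controls.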

| Structure (SMILES) | cytotoxicity at 10 µM |
| --- | --- |
| CS(=O)(=O)N1CCN(C(=O)CN2CCCc3c(F)cc(F)cc32)CC1 | -1.52% |
| Cc1cccc(-c2noc([C@@H]3C[C@@H](O)CN3C)n2)c1 | -3.54% |
| Cn1cnc2cc(NC(=O)c3n[nH]c4c3CCC4)ccc21 | -0.806% |
| O=C(c1nnn(-c2ccc(F)cc2)n1)N(CCO)Cc1ccccc1 | 1.56% |
| Cc1c[nH]nc1C1CCN(C(=O)CC2CCCC2)C1 (stereo unspecified) | -4.15% |
| COc1cccc(C(=O)Nc2ccc(OCCC(N)=O)cc2)c1OC | 4.19% |
| CCOc1ccc(NC(=O)c2cccc(OC)c2OC)cc1 | 1.64% |
| NC(=O)CS(=O)(=O)Cc1ccc(OCc2ccc(F)cc2)cc1 | 4.93% |
| CCN(CC(C)C#N)C(=O)c1cccc(COc2ccc(C)nc2)c1 (stereo unspecified) | 5.8% |
| COc1cc(NC(=O)c2cccc(N(C)C)c2)cc(OC)c1 | 0.03% |
| CC(=O)Nc1cc(-c2cccc(F)c2F)n[nH]1 | -0.305% |
| CN(CC(=O)Nc1ccccc1)C(=O)CN(C)c1ccc(Cl)cn1 | -1.83% |
| NC(=O)NC1(C(=O)N2CCc3c(Cl)cccc3C2)CCCCC1 | -3.45% |
| Cc1ccc(F)c(CNc2ccn(CCC(N)=O)n2)c1 | -4.75% |
| O=C(c1csnn1)N1CCc2ccccc21 | 5.35% |
| Cc1ncc2c(n1)CCN(Cc1nc(Cc3ccccc3)no1)C2 | 0.414% |
| COc1ccc(C)cc1CN1CCN(Cc2nccn2C)CC1 | 5.5% |
| CCC(CC)(CNC(=O)OC(C)(C)C)NC(=O)C1CC1 | -0.708% |
| Cc1cnn(CCNC(C)C(=O)Nc2ccc(Cl)cn2)c1 (stereo unspecified) | 0.858% |
| COC(=O)c1cc(NC2CCN(CC(F)(F)F)C2=O)ccc1C (stereo unspecified) | -0.812% |
| Cc1ocnc1C(=O)Nc1ccc(-c2nnc(N(C)C)o2)cc1 | 5.49% |
| COc1cc(Cl)ccc1C(=O)NCC(=O)Nc1nccs1 | 6.62% |
| CCN(Cc1ccco1)C(C)c1nc(C(C)C)no1 (stereo unspecified) | 15.6% |
| CCOc1ccccc1C(=O)N(C)C(C)c1ccc(S(C)(=O)=O)cc1 (stereo unspecified) | 12.9% |
| CSCc1cc(F)ccc1CNC(=O)N1CCCC1 | 5.58% |
| O=C(c1csc(-c2ccco2)n1)N1CCOc2ncccc21 | 10.2% |

| Structure (SMILES) | cytotoxicity at 10 µM |
| --- | --- |
| Cc1noc(C)c1C(=O)NCCN1CCN(c2ccccc2)CC1 | -10.8% |
| COC1CCN(C(=O)c2csc(-c3ccccc3F)n2)CC1 | -5.6% |
| CCc1nc(CCNC(=O)NC2CCSCC2)cs1 | -5.55% |
| Cc1ccccc1-n1cnnc1SCC(=O)NCC1CCCO1 (stereo unspecified) | -1.15% |
| CCCNC(=O)CNc1cc(C(=O)NCC(F)(F)F)cc(F)c1C | 10% |
| N#Cc1ccc(N2CCCC2Cn2cccn2)nc1 (stereo unspecified) | 6.55% |
| CCNC(=O)NC(C)(C)C(=O)NCc1cccc(N2CC=CC2)c1 | 7.35% |
| CCC1CN(Cc2c(O)ccc3oc4c(c23)CCCC4)CCO1 (stereo unspecified) | 2.03% |
| O=C(CCNc1ncccn1)NCc1cccc(OC(F)F)c1 | -1.75% |
| Cc1nn(C)c(N2CCOCC2)c1CNCC1CCS(=O)(=O)C1 (stereo unspecified) | -2.09% |
| CC(=O)Nc1cc(C(=O)Nc2cc(CC(C)(C)C)nn2C)ccc1F | 0.388% |
| O=C(c1cn(-c2cccc(Cl)c2F)nn1)N1CCCSCC1 | 3.98% |
| N#Cc1cccc(CNC(=O)C2=NN(c3ccccc3)C(=O)CN2)c1 | -3.44% |
| Cc1cc(C)n(-c2ccc(N3CCC4(CC3)OCCO4)nc2)n1 | -4.84% |
| O=C(CSc1ccc2c(c1)OCCO2)NS(=O)(=O)c1cccs1 | -3.13% |
| CC(Oc1ccc(S(C)(=O)=O)cc1)C(=O)NC(N)=O (stereo unspecified) | -5.69% |
| Cc1cc(NC(=O)NCCc2ccc(S(N)(=O)=O)cc2)n(C)n1 | -3.39% |
| CNC(=O)CN(C)Cc1ccc(F)cc1Cl | -2.9% |
| O=C(CSc1ccc2c(c1)OCCO2)NS(=O)(=O)c1cccnc1 | -5.72% |
| Cc1c(C(=O)NCCC(=O)N2CCOCC2)sc2ccc(F)cc12 | 4.5% |
| COc1cc(NC(=O)c2cscn2)ncn1 | 3.12% |
| CCc1nc(C2CCCN(c3ncccn3)C2)no1 (stereo unspecified) | -0.996% |
| COCCN1CCN(CC(=O)N(C)Cc2ccc(F)cc2)CC1C (stereo unspecified) | -145% |
| CC(C)(C)c1noc(CCCC(=O)N2CCCC(c3ccn[nH]3)C2)n1 (stereo unspecified) | -14.2% |
| CN(C)C(=O)c1csc(-c2ccoc2)n1 | -1.13% |
| OCC1(CNC2CCc3cc4c(cc32)OCCO4)CC1 (stereo unspecified) | -3.37% |

| Structure (SMILES) | cytotoxicity at 10 µM |
| --- | --- |
| CC(C)N(C(=O)c1csc(-c2ccoc2)n1)C1CCOCC1 | -1.18% |
| Cc1n[nH]c(C2CN(Cc3ncc(C(C)C)o3)CCO2)n1 (stereo unspecified) | -6.32% |
| O=S1(=O)CCC(c2nc(-c3cccc(Br)c3)no2)C1 (stereo unspecified) | 7.51% |
| COc1ccc(C(C)Nc2ncc(C(N)=O)cc2Cl)cc1F (stereo unspecified) | 5.37% |
| Cc1cc(CS(=O)(=O)NCC2CCCCC2)on1 | -18.7% |
| O=C(COCc1ccccc1Cl)N1CCN(c2ncccn2)CC1 | 6.43% |
| CC(C)Nc1ccnc(-c2ccnc3c2ccn3C)n1 | -5.2% |
| COCCc1noc(-c2ccc(-c3cc[nH]n3)nc2)n1 | -2.79% |
| c1csc(-c2noc(COCC3CCCO3)n2)c1 (stereo unspecified) | -1.62% |
| Cc1cccc(C2CCCN(C(=O)CN3CCOC3=O)C2)c1 (stereo unspecified) | -2.82% |
| CC(C)Cc1cn(C2CCN(C(C)CC3CC3)CC2)nn1 (stereo unspecified) | -2.9% |
| CCCn1ncc(C(=O)N2CCN(C3CCSCC3)CC2)c1C | -148% |
| O=C1CCCCN1CC(=O)N1CCCC(c2ccccc2)C1 (stereo unspecified) | -1.05% |
| Cc1ccc(CCNc2ncnc3sc4c(c23)CCNC4)o1 | 3.94% |
| Cc1ncc(CO)c(CN2CCCC2c2nc3c(C)cccc3[nH]2)c1O (stereo unspecified) | 0.414% |
| Cc1cccc2nc(-c3nc4c([nH]3)CCCNC4=O)cn12 | 3.67% |
| NC1CCCc2nc(-c3ccccc3)ncc21 (stereo unspecified) | 4.93% |
| COC(C)(C)CC(C)NCc1nncn1C1CCCCC1 (stereo unspecified) | -2.87% |
| COCCOCC(=O)N1CCC(c2ccccc2F)C1 (stereo unspecified) | -6.45% |
| O=C(CN1C(=O)CCNC1=O)N1CCOC(c2ccc(F)cc2)C1 (stereo unspecified) | 5.11% |
| O=C(CCc1nc(Cl)n[nH]1)N1CCC2(CCCN(CC3CCC3)C2=O)C1 (stereo unspecified) | -5.3% |
| O=C1CC2(CCCC2)CN1CCOc1ccc(F)cc1 | 1.05% |
| O=C(c1cnccn1)N1CCCC(Cn2cc(C3CCCC3)nn2)C1 (stereo unspecified) | -4.86% |
| Cc1cc(C(=O)N2CCCC3(C=Cc4ccccc4O3)CC2)cc(=O)[nH]1 (stereo unspecified) | 8.06% |
| O=C1CCC2(CCCN(C(=O)c3ccc[nH]3)C2)CN1Cc1cccnc1 (stereo unspecified) | 9.88% |
| Cc1cc(N2Cc3cnn(CCO)c3C2)nc(-c2ccccc2O)n1 | -162% |

| Structure (SMILES) | cytotoxicity at 10 µM |
| --- | --- |
| CCNC(=O)[C@@H]1C[C@H](N)CN1c1cc(C(F)(F)F)nc(N(C)C)n1 | -14.1% |
| O=C(Nc1ccc(-c2nc3c([nH]2)CCNC3)cc1)N1CCCC1 | -4.36% |
| CCOc1ccc(-c2ccc3c(c2)OCO3)cc1C(N)=O | 5.17% |
| Cc1cc(-c2nc(-c3ccccn3)nn2C2CCN(C)CC2)nc(C)n1 | -3.14% |
| COCCN(Cc1sccc1C)C(=O)C1CCCN(C(N)=O)C1 (stereo unspecified) | -4.7% |
| O=c1c2cccc(F)c2ncn1CCN1CCOCC1 | 2.53% |
| CCNC(=O)c1ccnc(CC2COc3c(cccc3OC)C2)c1 (stereo unspecified) | 0.441% |
| O=C(N[C@H]1COC[C@@H]1N1CCCC1)c1c[nH]nc1C1CCCCC1 | -5.59% |
| O=C(NC1CC1)C1CNCCN1C(=O)CCc1ccc2c(c1)OCO2 (stereo unspecified) | -0.766% |
| CC(C)n1cnnc1CN(C)Cc1cnc(-c2cccs2)nc1 | 8.55% |
| COc1ccccc1C1CCN(C(=O)CN2C(=O)OC(C)(C)C2=O)CC1 | 8.12% |
| O=C(NCCCc1ccco1)c1ccc(N2CCOCC2)cc1 | -5.54% |
| O=C(CCC(=O)N1CCC(Cc2ccc(CO)cc2)C1)c1ccccc1 (stereo unspecified) | 0.727% |
| Cc1ccsc1CNC(=O)NC(C)c1ccc2c(c1)CCC(=O)N2 (stereo unspecified) | 5.31% |
| CC(NC(=O)NCCCN1CCc2ccccc2C1)c1nncn1C (stereo unspecified) | -2.6% |
| Cc1ccc(NC(=O)NCCCn2nc3ccccn3c2=O)cc1 | -19.1% |
| O=C(COc1ccc(Cl)cc1)N1CCN(c2cnccn2)CC1 | -20.4% |
| Cc1cnc(C(=O)N2CCC(C(=O)c3cc(F)ccc3F)CC2)cn1 | -5.88% |
| Cc1nc(CN2CCCC(NCC(=O)Nc3cccnc3)C2)no1 (stereo unspecified) | 0.0757% |
| O=C1CC2(CCN(Cc3cccnc3)C2)CN1c1cccc(F)c1 (stereo unspecified) | -147% |
| O=c1ccc2c(n1Cc1cccnc1)CCN(Cc1ccoc1)CC2 | -140% |
| COc1c(-c2ccc(O)cc2)oc2cc(O)cc(O)c2c1=O [ISOKAEMPFERIDE] | 7.8% |
| CCCNC(=O)C(C)Nc1ccc(OCC)cc1 (stereo unspecified) [PROPETAMIDE] | 8.84% |
